FN deposition inh: inhibitors of fibronectin matrix deposition, primary screen, AH1F cells, Alexa488-fibronectin fluorescence, plate reader. inhibition, % at 12.6 µM. AID 743247, 2014. AH1F fibroblasts, overnight. hit rate 0.086% among 350,000;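 active = mean inhibition across replicates of 30% or more, regardless of how many single replicates reach that level; inconclusive = mean under 30% yet at least half of replicates reach 30%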;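 also: positive control wells lacked labelled fibronectin entirely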
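Material: AH1F fibroblast monolayer depositing Alexa488-labelled fibronectin into matrix | Input: 10000 AH1F cells/well | Medium: DMEM plus 2% serum, read in PBS | Reagent: Alexa488-fibronectin, 24 nM final in well | Compound dosing: One dose per compound, pinned | Schedule: 1 h adhesion, overnight exposure | Measured by: Fluorescence at 485 nm excitation, 525 nm emission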
PGC1a acetyl inh: inhibitors of PGC1a acetylation signal, primary screen, cell-based, U2OS, AlphaScreen, inhibitor mode | AlphaScreen anti-acetyl-lysine; with virally co-expressed GCN5 acetyltransferase | inhibition, % at 15.6 µM | hit rate 0.17% among 350,000 | AID 651687, 2012;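 active = every replicate shows inhibition of at least 40%; inconclusive = mean inhibition at least 40% but some replicate below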;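 also: 0% = neutral control wells and 100% = positive control wells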
DENV2 CPE rescue: inhibitors of DENV2 cytopathic effect, primary screen, cell-based, plate reader, single concentration; hit rate 1.7% among 350,000; DENV2-infected cells, cytopathic effect rescue; CPE inhibition, % at 9.99 µM; in the data active = CPE inhibition above about 20%, passing the limit was not always enough; inconclusive = no clear call, values can overlap the other calls; tested in BHK-21 cells;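 also: 0% = median of neutral control wells and 100% = median of positive control wells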
Env fusion inh: inhibitors of HIV-1 Env-driven cell-cell fusion, primary screen, HeLa-JRFL effector, CEM21 target cells, luciferase; inhibition, % at 12.3 µM; hit rate 1.1% among 360,000; AID 651610, 2012;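 active = mean replicate inhibition score of at least 50 and every replicate individually at or above 50; inconclusive = only one of the two criteria met; inactive = mean below 50 and not all replicates reaching 50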;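 also: 0% = plate neutral controls and 100% = maraviroc near 300 nM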
Ecoli rRNA inh: reduced GFP signal of wild-type E. coli, primary screen, bacterial rRNA inhibitor project, GFP/RFP fluorescence, OD600, single point; AID 720706, 2013; hit rate 1.6% among 350,000; GFP signal change (wild-type ribosome), % (no concentration beside the values); E. coli WT GFP vs humanized-ribosome RFP mutants, 24 h; hits give low values; DMSO median 0, no signal -100;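 active = significant combined selectivity score with lowered wild-type GFP, culture density cut under 30%, mutant RFP and density less affected; inactive = any of these conditions unmet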
PglD inh: C. jejuni PglD acetyltransferase inhibitors, primary screen, biochemical, DTNB colorimetric, single point; UDP-N-acetylbacillosamine N-acetyltransferase PglD (Campylobacter jejuni); purified PglD enzyme, DTNB colorimetric CoA detection; inhibition, % at 12.5 µM; hit rate 0.098% among 360,000; AID 602405, 2012; in the data active = inhibition above about 16%, passing the limit was not always enough; inconclusive = no clear call, values can overlap the other calls
* = called active by the depositor; u = inconclusive; x = no result given; ! = a repeat was not active; [ ] = dose if it differs, or a comment. The list is not random: actives were taken first. Their share in the collection is about 3.5%.

SMILES	FN deposition inh	PGC1a acetyl inh	DENV2 CPE rescue	Env fusion inh	Ecoli rRNA inh	PglD inh
CCOc1cccc2sc(NC(=O)CCS(=O)(=O)c3ccccc3)nc12	x	19	8	-17	-1	-1
CCN(CC)S(=O)(=O)c1ccc(NC2c3ccccc3C(=O)N2Cc2ccc3c(c2)OCO3)cc1 (centres undefined)	1	x	-2	67*	0	3
CCS(=O)(=O)N1CCC2(CC1)OCCN2S(=O)(=O)c1ccccc1	-10	x	39*	1	-1	4
CC(C)[C@@H]1CC[C@@H](C)C[C@H]1OC(=O)C[n+]1cc(-c2ccc(Cl)cc2)n2c1CCCCC2	-1	-15	-19	83*	x	x
CC(C)CC#Cc1ccc2c(c1)O[C@@H](CN(C)C(=O)Cc1ccccc1)[C@@H](C)CN([C@@H](C)CO)S2(=O)=O	-17	4	-1	-18[16.7 µM]	-2	-1
O=C(c1ccc(CNS(=O)(=O)c2ccccc2)cc1)N1CCN(Cc2ccccc2)CC1	-11	-1	x	79*	x	-4
O=C(NNC(=O)c1ccc2ccccc2c1)c1cccc(F)c1	-10	-8	-4	x	-5	-7
COc1ccc(NC(=O)Nc2ccc3c(c2)CC(=O)N([C@@H](C)CO)C[C@@H](C)[C@@H](CN(C)S(=O)(=O)c2ccccc2)O3)cc1	3	-5	-4	-5[16.7 µM]	-2	x
O=c1[nH]c2ccccc2cc1CN(Cc1cccnc1)S(=O)(=O)c1ccc(Cl)cc1	-5	x	13	5	-45*	-2
CO[C@H](CN(C)S(=O)(=O)c1ccc(C)cc1)[C@@H](C)CN(C(=O)Nc1ccccc1F)[C@H](C)CO	3	3	30*	x	-4	-1
O=S1(=O)CCO[C@H]2Cc3ccccc3[C@H]2N1Cc1cccc(C(F)(F)F)c1	3	-19	u	66*	-15	1
COc1cc(/C=N/NS(=O)(=O)c2ccc(C)c([N+](=O)[O-])c2)cc([N+](=O)[O-])c1O	10	3	15	0	-16	13
O=S(=O)(c1ccccc1)N1CC2(C1)[C@H](c1ccccc1)[C@@H](CO)N2CC1CC1	-7	x	18	x	-1	x
C[C@@H]1CN([C@H](C)CO)C(=O)c2cc(NC(=O)CCC(F)(F)F)ccc2O[C@@H](C)CCCCO[C@H]1CN(C)C(=O)Nc1cccc2ccccc12	6	-45	-14	21[16.7 µM]	-2	3
C[C@H]1CN([C@@H](C)CO)C(=O)c2cccc(NC(=O)NC3CCCCC3)c2O[C@H]1CN(C)C(=O)Nc1ccc(F)cc1	x	-5	8	-1[16.7 µM]	2	-2
COc1ccc(S(=O)(=O)Nc2cccc3c2O[C@@H](CN(C)S(=O)(=O)c2cn(C)cn2)[C@@H](C)CN([C@@H](C)CO)C3=O)cc1	-6	-4	-1	-4[16.7 µM]	3	1
Cc1ccc(S(=O)(=O)N2CC3(O)CN(C(=O)OC(C)C)N(C(=O)OC(C)C)CC3(OC(=O)NC3CC3)C2)cc1 (centres undefined)	2	x	-6	-13	x	x
COc1ccc2c3c(n(C)c2c1)[C@H](CO)N(C(=O)C1CCOCC1)CC31CCN(Cc2cccc(F)c2)CC1	x	x	-2	55*[16.7 µM]	-5	x
CCc1n[nH]c(=S)n1/N=C/C(C)=C\c1ccccc1	2	x	0	56*	5	-3
C[C@@H]1CCCCO[C@@H](CN(C)Cc2ccc(C(F)(F)F)cc2)[C@@H](C)CN([C@@H](C)CO)C(=O)c2cc(NS(=O)(=O)c3ccc(Cl)cc3)ccc2O1	-2	-19	3	7[16.7 µM]	4	2
CCN1C(=O)CC(N2CCN(c3ccc(C(=O)c4ccccc4)cc3)CC2)C1=O (centres undefined)	x	5	x	x	x	-7
CCN1C(=O)[C@H]2[C@H]3CN=C(SCc4ccc(C#N)cc4)N3[C@@](Cc3ccccc3)(C(=O)OC)[C@H]2C1=O	-1	3	3	-16	4	15
CCSCCc1nnc(NC(=O)Nc2cccc(C(F)(F)F)c2)s1	1	x	-2	70*	x	x
CC(C)c1cn([C@H]2C[C@@H]3O[C@H](CO)CC[C@@H]3O[C@@H]2CCc2ccc(C#CC3(O)CCCC3)cc2)nn1	x	22	-4	x	x	x
O=C(Nc1ccc(Br)cc1Br)C1CC(=O)N(Cc2ccccc2)C1 (centres undefined)	2	0	4	10	-34*	1
SMILES	FN deposition inh	PGC1a acetyl inh	DENV2 CPE rescue	Env fusion inh	Ecoli rRNA inh	PglD inh
COc1cccc(-c2ccc([C@@H]3[C@@H](CO)N4CCCCN(C(=O)c5ccc(F)cc5)C[C@H]34)cc2)c1	x	-16	43*	x	-57	-1
COC(=O)[C@]12C[C@H](CC(=O)N3CCCC3)C(=O)N(CCC3=CCCCC3)C1=C[C@H](C(C)(C)C)O[C@@H]2C	-13	x	-8	20	-7	x
COc1cccc(-n2nnnc2SCC(=O)NCc2ccc3c(c2)OCO3)c1	x	9	-5	x	-21*	7
COc1ccc(NC(=S)Nc2ncccc2C)cc1OC	-5	-5	2	-31	-11	x
CSc1nsc(SCc2ccc(Cl)cc2)n1	x	7	6	x	-43*	x
Cc1cc(C)c(NC(=O)CN2C(=O)NC3(CCCCC3)C2=O)c(C)c1	x	-12	0	x	4	-6
COc1ccc(S(=O)(=O)N[C@H]2CC[C@H](CC(=O)NCCc3ccncc3)O[C@H]2CO)cc1	x	9	23*	-15[16.7 µM]	3	4
COc1cccc(C(=O)Nc2ccc3c(c2)C(=O)N(C)C[C@@H](OC)[C@H](C)CN(C(=O)C2CCCC2)[C@H](C)CO3)c1	11	x	7	x	-4	-2
Cc1noc(C)c1NC(=O)Nc1ccc2c(c1)C(=O)N([C@H](C)CO)C[C@@H](C)[C@H](CN(C)Cc1ccc(Cl)c(Cl)c1)OCCCC[C@H](C)O2	x	-3	23*	14[16.7 µM]	1	-3
Cc1ccc(CNc2nc(C)nc3sc4c(c23)CCC4)cc1	2	-2	x	74*	x	-1
CC[C@]1(C(=O)OC)[C@H]2C(=O)N(Cc3ccccc3)C(=O)[C@H]2[C@H]2CN=C(SCC3CC3)N21	5	5	-8	81*	-11	-2
CCC1(C)Cc2ccccc2-c2nc(NCCCO)[nH]c(=O)c21 (centres undefined)	5	5	6	10	-28*	x
Cc1c(C(=O)N2CCN(c3ccccc3)CC2)oc2c1C(=O)CC(C)(C)C2	9	x	6	1	-23*	2
CO[C@H](CN(C)S(=O)(=O)c1cn(C)cn1)[C@H](C)CN(C(=O)Nc1ccc(F)cc1)[C@@H](C)CO	5	7	-5	x	0	-2
c1coc(-c2cnc3ccccc3n2)c1	x	9	5	-51	15	-2

Screens from PubChem.
